Screening data: PubChem BioAssay, Broad Institute
The sample as a whole holds a higher share of hits than the screen did.
GSK3A inh = human GSK-3 alpha kinase inhibition; P49840; 0.1% of 320,000 active; inhibition, % at 10 µM; ADP-Glo luminescence, 60 min;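 active = more than half of replicates show inhibition above 20%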;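 note: GST-tagged GSK-3 alpha with peptide substrate and 25 µM ATP; 0% = DMSO neutral wells and 100% = GW8510 positive control wells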
GSK3beta inhib = inhibitors of human GSK3beta kinase; P49841; AID 2097; GST-GSK3beta kinase, ADP-Glo luminescence, 60 min; hits give low values; activity score (negative = inhibition), % at 10 µM; 0.038% of 300,000 active;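 active = more than half of replicate wells score below -50%, meaning over 50% inhibition versus plate controls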;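 note: 0% = median DMSO wells and -100% = median GW8510 positive control wells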
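Assay system: GST-tagged human GSK3beta kinase, cell-free; Input: 1.6 ng GSK3beta; Medium: Tris/MgCl2 kinase buffer; Timing: 60 min enzyme reaction, room temperature; Signal: ADP-Glo luminescence quantifying ADP generated by kinase; Evaluation: score relative to plate controls; Benchmarks: DMSO neutral wells and GW8510 at 20 µM as positive.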
CDK5 inh = inhibitors of human CDK5/p35 kinase; 0.01% of 330,000 active; inhibition, % at 10 µM; Recombinant CDK5/p35, ADP-Glo luminescence, 60 min; Q00535+Q15078; AID 488839;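 active = highest replicate inhibition of at least 50% and at least 75% of replicates reaching 50%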;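 note: plate controls were DMSO neutral control for no effect and GW8510 at 10 µM for full effect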
Target sequence (Q00535 whole entry, looked up): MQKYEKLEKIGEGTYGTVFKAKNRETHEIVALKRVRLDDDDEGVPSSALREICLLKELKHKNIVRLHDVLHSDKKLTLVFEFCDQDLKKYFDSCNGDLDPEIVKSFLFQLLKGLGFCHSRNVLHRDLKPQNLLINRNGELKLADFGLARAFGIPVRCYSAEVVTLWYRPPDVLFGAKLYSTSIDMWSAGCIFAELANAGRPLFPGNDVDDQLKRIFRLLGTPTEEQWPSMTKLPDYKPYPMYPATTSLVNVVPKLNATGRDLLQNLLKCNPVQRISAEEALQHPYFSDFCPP
Target sequence (Q15078 whole entry, looked up): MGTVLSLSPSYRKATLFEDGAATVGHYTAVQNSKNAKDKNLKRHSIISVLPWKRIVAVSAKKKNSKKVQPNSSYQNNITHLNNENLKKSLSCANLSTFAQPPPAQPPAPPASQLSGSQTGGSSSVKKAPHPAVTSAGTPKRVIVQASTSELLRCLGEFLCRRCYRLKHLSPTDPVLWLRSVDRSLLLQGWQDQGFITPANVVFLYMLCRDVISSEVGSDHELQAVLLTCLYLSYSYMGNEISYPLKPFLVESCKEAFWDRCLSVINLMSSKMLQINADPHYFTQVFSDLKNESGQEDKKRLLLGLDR
DYRK1A inh = blocks rat Dyrk1A kinase activity; AID 504441; inhibition, % at 12.5 µM; 0.43% of 310,000 active; Q63470; ADP-Glo luminescence, NFATc1 peptide; in the data active = inhibition above about 50%;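 note: plate controls were vehicle with enzyme for no effect and no enzyme for full effect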
STK33 inh = inhibitors of human STK33 kinase | Q9BYT3 | purified STK33, MBP phosphorylation, ADP-Glo luminescence | inhibition, % at 10 µM | 0.073% of 320,000 active | AID 2661;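 active = inhibition at or above 25%, using the most active replicate where run in duplicate; inactive = inhibition below 25%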
Dyrk1A artifact = interferes with ADP-Glo luciferase readout without Dyrk1A. shares compounds with DYRK1A inh. ADP-Glo luciferase artifact assay, no Dyrk1A, luminescence. AC50, µM (doses to about 12 µM), for inactives: top-dose activity change, negative = inhibition. 1,300 tested, under 10 active. AID 588348;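 active = fitted half-maximal dose AC50 no more than ten times the top valid tested dose, with luminescence dropping as dose rises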
Starred values were filed as active, the others as inactive; . = no result shown.

SMILES | GSK3A inh | GSK3beta inhib | CDK5 inh | DYRK1A inh | STK33 inh | others
COc1cc2cnc(-c3ccccc3)c(-c3ccc([N+](=O)[O-])cc3)c2cc1OC | -3 | . | 1 | 51* | 0 | Dyrk1A artifact=9%
Clc1ccc2[nH]c3c(c2c1)CCc1cn[nH]c1-3 | 15 | -36 | 1 | 51* | 9 | Dyrk1A artifact=7%
COc1ccc(C(=O)COC(=O)CN2C(=O)C3C4CCC(C4)C3C2=O)cc1 (stereo not drawn) | 3 | -2 | -2 | -13 | 1
CC(=O)c1sc(NC(=O)c2ccco2)nc1-c1ccccc1 | -1 | 2 | -1 | 4 | -1
CCc1ccc(-n2cnc3cc(C(=O)NCC(OC)OC)ccc32)cc1 | 3 | -5 | -1 | -1 | -1
COc1ccc(/C=C/C(=O)O)cc1 | . | . | -3 | 62* | . | Dyrk1A artifact=6%
CCN1CCN(Cc2ccc(NC(=O)c3ccc(C)c(/C=C/c4cnc(Nc5cc(N6CCNCC6)nc(C)n5)cn4)c3)cc2C(F)(F)F)CC1 | 24 | -31 | 6 | 52* | 15 | Dyrk1A artifact=8%
O=C(Nc1ccc2c(c1)OCO2)O[C@@H]1C[C@H]2CCC(=O)N3CC[C@@H](C1)[C@@H]23 | -5 | -1 | 1 | 4 | 1
NS(=O)(=O)c1ccc(CCNC(=O)CNS(=O)(=O)c2cccc(Br)c2)cc1 | 0 | 0 | -2 | . | 1
O=C(NCc1ccccc1)C1=C[C@H](c2ccccc2)C[C@H](OCc2ccc(CO)cc2)O1 | 6 | 0 | -3 | 52* | -2 | Dyrk1A artifact=12%
O=C(CNCc1ccc(F)cc1)Nc1ccccc1[N+](=O)[O-] | -2 | 1 | 0 | . | -1
N#CC1=C(N)Oc2ccc3ccc(O)cc3c2C1c1ccsc1 (stereo not drawn) | . | -1 | 7 | 77* | . | Dyrk1A artifact=7%
CNS(=O)(=O)c1ccc(CNC[C@H]2O[C@@H](n3cnc(C(N)=O)n3)[C@H](O)[C@@H]2O)cc1 | . | . | 0 | . | .
COC(=O)Cc1ccc(NC(=S)NNC(=O)C2CC2)cc1 | -2 | 1 | 3 | 7 | -1
O=C(Nc1ccc2cn[nH]c2c1)c1c(Cl)cccc1Cl | 9 | -1 | 4 | 51* | 8 | Dyrk1A artifact=10%
Cc1ccc(C(=O)O/N=C(\N)c2ccccn2)c(Cl)c1 | 34 | -31 | 34 | 27 | 29*
COCCNc1nc(N)c([N+](=O)[O-])c(NCC2CCCO2)n1 (stereo not drawn) | 68* | -53* | 1 | 34 | 0
N=C(N)c1ccc(N=Nc2c(O)ccc3c2[nH]c2ccccc23)cc1 | . | . | 33 | 78* | . | Dyrk1A artifact=6%
Nc1c(N(Cc2ccco2)C(=O)COc2ccccc2F)c(=O)[nH]c(=O)n1Cc1ccccc1 | 1 | . | -2 | . | 0
CCC(C)c1ccccc1NC(=O)c1cccc(-n2cnnn2)c1 (stereo not drawn) | 0 | . | 1 | . | -1
NC(=O)c1c(NC(=O)c2ccc(N3C(=O)CCC3=O)cc2)sc2c1CCCC2 | 1 | . | 4 | 60* | 6 | Dyrk1A artifact=13%
COc1ccc(Nc2ncnc3nc[nH]c23)cc1OC | 19 | -1 | 3 | 50* | 10 | Dyrk1A artifact=7%
CNc1nc(N)c([N+](=O)[O-])c(NCC2CCCO2)n1 (stereo not drawn) | 47 | -27 | 1 | . | 4
COc1ccc(/C=c2\s/c(=C\C(=O)C(C)(C)C)[nH]c2=O)cc1O | 63* | -46 | 2 | 64* | 8 | Dyrk1A artifact=9%
O=c1c2ccccc2oc2ccc(NCCCN3CCOCC3)cc12 | 3 | 2 | 3 | 5 | 50*
SMILES | GSK3A inh | GSK3beta inhib | CDK5 inh | DYRK1A inh | STK33 inh | others
Oc1ccc(/C=N/Nc2cccc(Cl)n2)c(O)c1 | 4 | -1 | 0 | 20 | 4
Cc1ccc(C(=O)Nc2ccnc(-c3cccnc3)n2)cc1 | 2 | -3 | 0 | 60* | . | Dyrk1A artifact=9%
Brc1ccc2[nH]c3c(c2c1)CCC3 | -2 | -2 | 0 | . | 1
COc1ccccc1NC(=S)N/N=C/c1cccc(C)c1 | -3 | 7 | 1 | -1 | -1
Fc1cccc(/C=N/Nc2ncnc3nc[nH]c23)c1 | 68* | -44 | 31 | 73* | 0 | Dyrk1A artifact=1%
CC(=O)Nc1ccc(/C=C/c2nc3ccccc3o2)cc1 | -2 | -1 | 0 | 59* | -1 | Dyrk1A artifact=9%
COc1cc(/C=c2\s/c(=C\C(=O)C(C)(C)C)[nH]c2=O)cc(OC)c1OC | 4 | -9 | 0 | 1 | 1
COc1ccc(C(=O)N(Cc2nc(-c3ccc(C)cc3)no2)C(C)C)cc1OC | -3 | 0 | 1 | 61* | 1 | Dyrk1A artifact=8%
N#Cc1ccc(CSc2nnc(-c3ccncc3)o2)cc1 | 17 | 0 | -2 | 2 | 2
Oc1ccc(-c2csc(NCc3ccco3)n2)cc1 | 5 | -1 | 0 | 52* | 1 | Dyrk1A artifact=6%
Cc1cccc(NC(=S)NNC(=O)c2csc3c2CCC(C)C3)c1 (stereo not drawn) | . | -1 | 0 | 62* | . | Dyrk1A artifact=10%
CCS(=O)(=O)c1nc(S(=O)(=O)c2ccc(C)cc2)c(N2CCC(O)CC2)s1 | -5 | 1 | 2 | 1 | 2
C/C(=N\N1CCN(c2ccccc2)CC1)c1ccncc1 | 0 | -2 | -1 | . | -1
CC(Oc1coc(CN2CCN(C(=O)c3ccco3)CC2)cc1=O)c1ccccc1 (stereo not drawn) | -1 | -4 | 1 | -5 | -2
CC(C)C1CCN(C(=O)C2CCC(=O)N(CCc3ccc(Cl)cc3)C2)CC1 (stereo not drawn) | 2 | -4 | 1 | 2 | 3
O=C(NN1C(=O)/C(=C\c2ccc(O)c([N+](=O)[O-])c2)SC1=S)c1ccccc1Cl | -5 | 6 | 1 | 79* | 0 | Dyrk1A artifact=5%
COc1cc(C(C)=O)ccc1Oc1ncnc2c1cnn2-c1ccc(C)c(C)c1 | . | -2 | -1 | -8 | .
Cc1nc2ccc3[nH]snc3c2n1 | 15 | -11 | 4 | 55* | 5 | Dyrk1A artifact=7%
CCC[C@H](CN[C@@H](CNC)[C@H](C)CC)NCCc1cc(C(F)(F)F)cc(C(F)(F)F)c1 | 7 | -4 | 1 | 9 | 1
OC1CCN(c2ncnc3nc[nH]c23)CC1 | 23 | 2 | 2 | 13 | 4
O=C(/C=C/c1ccc(O)cc1)c1ccc(O)cc1O | -1 | 2 | 1 | 21 | 6
CC[C@@H](C)[C@H](CNC)NC[C@@H](Cc1cccc2ccccc12)NCCc1cccc(C(F)(F)F)c1 | 17 | -5 | 1 | 55* | 0 | Dyrk1A artifact=4%
CCCCn1c(N)c(N(CCOC)C(=O)c2ccc(C)o2)c(=O)[nH]c1=O | 0 | 0 | -1 | 2 | 0
COc1cccc(/C=C2\Oc3ccc(O)cc3C2=O)c1O | 9 | -2 | 2 | 50* | 7 | Dyrk1A artifact=-2%
Nc1nonc1-n1nnc(C(=O)N/N=C/c2ccoc2)c1-c1ccccc1 | -1 | -14 | 1 | 7 | 0
O=c1nc2n(c3sc4c(c13)CCCC4)C(CBr)CS2 (stereo not drawn) | 2 | -4 | 0 | 51* | -1 | Dyrk1A artifact=7%
O=C(O)c1ccc2c(c1)S(=O)(=O)c1cc(Cl)ccc1C2=O | 74* | . | -1 | 66* | -2 | Dyrk1A artifact=7%
O=C(OC[C@H]1O[C@@H](OC(=O)c2cc(O)c(O)c(OC(=O)c3cc(O)c(O)c(O)c3)c2)[C@H](OC(=O)c2cc(O)c(O)c(OC(=O)c3cc(O)c(O)c(O)c3)c2)[C@@H](OC(=O)c2cc(O)c(O)c(OC(=O)c3cc(O)c(O)c(O)c3)c2)[C@@H]1OC(=O)c1cc(O)c(O)c(OC(=O)c2cc(O)c(O)c(O)c2)c1)c1cc(O)c(O)c(OC(=O)c2cc(O)c(O)c(O)c2)c1 | 91* | . | . | . | 28*
Fc1ccccc1/C=N/Nc1ncnc2nc[nH]c12 | 65* | -36 | 39 | 55* | 8 | Dyrk1A artifact=5%
CC(=O)n1cc(/C=N/NC(=O)c2sc(C)nc2C)c2ccccc21 | 8 | -2 | . | 2 | 0
